Results on 4 compounds are retold here after ChEMBL document CHEMBL3621084, “Discovery of 2-Pyridinone Aminals: A Prodrug Strategy to Advance a Second Generation of HIV-1 Integrase Strand Transfer Inhibitors” (J Med Chem, 2015).

Values after ≈ are worked out from the molar mass of the structure shown. Bounds are passed on as bounds.

One data set deals with Cytochrome P450 3A4 (Homo sapiens, UniProt P08684). Put plainly: Time dependent inhibition of CYP3A4 (unknown origin). Format: ADME.
Data set [1] is described as follows: Plasma clearance in beagle dog at 0.5 mg/kg, iv by LC-MS/MS method. It is filed as ADME, organism-based, Canis lupus familiaris.
A short description of data set [2]: Solubility in SGF at pH 1.8 at room temperature incubated for 4 hrs. It is filed as physicochemical.
A short description of data set [3]: Protein binding in beagle dog plasma at 2.5 uM incubated for 4 hrs by LC-MS/MS detection based equilibrium dialysis method. To be noted: read-out: PPB (converted). Format: ADME, cell-free, Canis lupus familiaris.
The subject of data set [4] is Human immunodeficiency virus 1. Put plainly: Resistance index, ratio of IC50 for antiviral activity against HIV1 expressing integrase Q148R mutant to IC50 for antiviral activity against HIV1 expressing wild type integrase. It is filed as functional. An outline of the steps:
(§1)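 Fold shift computed as the inflection point (IP) against mutant HIV-1 divided by the IP against wild-type virus. Both IPs come from a kinetic HIV replication (viral kinetics) potency assay run in 50% normal human serum (NHS).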

Data set [5] in a line: Solubility in FaSSiF at pH 6.5 at room temperature incubated for 4 hrs. It is filed as physicochemical.
The nature of data set [6]: Oral bioavailability in beagle dog at 1 mg/kg by LC-MS/MS method. Format: ADME, organism-based, Canis lupus familiaris. The conditions noted are these: in vivo.
Data set [7] can be described thus: Half life in beagle dog at 0.5 mg/kg, iv by LC-MS/MS method. The conditions noted are these: in vivo.
Data set [8] can be described thus: Permeability in LLC-PK1 cells at 1 uM incubated for 3 hrs by LC-MS/MS method. Format: ADME, cell-based, Sus scrofa. To be noted: pig, read-out: permeability.
The test system of data set [9] is Human immunodeficiency virus 1. Put plainly: Antiviral activity against HIV1 infected in human MT4 cells expressing GFP incubated for 48 to 72 hrs in presence of 50% normal human serum by multiple round viral replication kinetics assay. It is filed as functional.
The subject of data set [10] is Human immunodeficiency virus 1. Put plainly: Resistance index, ratio of IC50 for antiviral activity against HIV1 expressing integrase Y143R mutant to IC50 for antiviral activity against HIV1 expressing wild type integrase. It is filed as functional. An outline of the steps:
as §1

Data set [11] relates to Canis familiaris. Put plainly: AUC (0 to infinity) in beagle dog assessed as c(1R,2S,5R)-8'-(3-chloro-4-fluorobenzyl)-6'-hydroxy-1-(hydroxymethyl)-2'-methyl-9',10'-dihydro-1'H-spiro[bicyclo[3.1.0]hexane-2,3'-imidazo[5,1-a][2,6]naphthyridine]-1',5',7'(2'H,8'H)-trione evel at 2 mg/kg, po by LC-MS/MS method. It is filed as ADME, organism-based, Canis lupus familiaris. Also on record: dose 2 mg/kg, route oral, time infinity. The conditions noted are these: in vivo. An outline of the steps: (§2)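 Oral rising-dose studies were run in beagle dogs with prodrugs, at doses normalized to account for the promoiety so that they give the actual parent dose administered. The read-out was plasma exposure (AUC) of the parent compound.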

Data set [12] can be described thus: AUC (0 to infinity) in beagle dog at 1 mg/kg, po by LC-MS/MS method. Format: ADME, organism-based, Canis lupus familiaris. Also on record: dose 1 mg/kg, route oral, time infinity. The conditions noted are these: in vivo.
Data set [13] can be described thus: Protein binding in human plasma at 2.5 uM incubated for 4 hrs by LC-MS/MS detection based equilibrium dialysis method. It is filed as ADME, cell-free. To be noted: read-out: PPB (converted). A general note: Equilibrium dialysis compares concentrations on both sides of a semipermeable membrane.
Data set [14] has as its system Human immunodeficiency virus 1. Put plainly: Resistance index, ratio of IC50 for antiviral activity against HIV1 expressing integrase E92Q mutant to IC50 for antiviral activity against HIV1 expressing wild type integrase. Format: functional. An outline of the steps:
as §1

A short description of data set [15]: Volume of distribution at steady state in beagle dog at 0.5 mg/kg, iv by LC-MS/MS method. It is filed as ADME, organism-based, Canis lupus familiaris. The conditions noted are these: in vivo, read-out: Vdss.
Data set [16] can be described thus: Permeability in MDCK2 cells at 1 uM incubated for 3 hrs by LC-MS/MS method. Format: ADME, cell-based, Canis lupus familiaris, MDCK-II. To be noted: dog, MDCK; read-out: permeability.
For data set [17], the system named is Human immunodeficiency virus 1. Nature of the data set: Antiviral activity against HIV1 infected in human MT4 cells expressing GFP incubated for 48 to 72 hrs in absence of 50% normal human serum by multiple round viral replication kinetics assay. It is filed as functional.
The nature of data set [18]: AUC (0 to infinity) in beagle dog at 2 mg/kg, po by LC-MS/MS method. Also on record: dose 2 mg/kg, route oral, time infinity. It is filed as ADME, organism-based, Canis lupus familiaris. To be noted: beagle, in vivo.
Data set [19] is described as follows: Stability in SGF at pH 1.8 at 37 °C incubated for 4 hrs.
The nature of data set [20]: Stability in FaSSiF at pH 6.5 at 37 °C incubated for 4 hrs.
Data set [21] has as its system Canis familiaris. Nature of the data set: AUC (0 to infinity) in beagle dog assessed as (1R,2R,5S)-8'-(3-chloro-4-fluorobenzyl)-6'-hydroxy-2'-((S)-2-hydroxypropyl)-9',10'-dihydro-1'H-spiro[bicyclo[3.1.0]hexane-2,3'-imidazo[5,1-a][2,6]naphthyridine]-1',5',7'(2'H,8'H)-trione level at 2 mg/kg, po by LC-MS/MS method. The conditions noted are these: in vivo. Also on record: dose 2 mg/kg, time infinity, route oral. Format: ADME, organism-based, Canis lupus familiaris. The method in brief:
as §2

Data set [22] is described as follows: Oral bioavailability in beagle dog at 2 mg/kg by LC-MS/MS method. Format: ADME, organism-based, Canis lupus familiaris. The conditions noted are these: beagle, in vivo.
A short description of data set [23]: Half life in beagle dog at 0.5 mg/kg, iv by LC-MS/MS method. The conditions noted are these: in vivo. This is another data set of the same source.
In data set [24] the test system is Canis familiaris. Nature of the data set: AUC (0 to infinity) in beagle dog assessed as (1R,2R,5S)-8'-(3-chloro-4-fluorobenzyl)-6'-hydroxy-2'-((S)-2-hydroxypropyl)-9',10'-dihydro-1'H-spiro[bicyclo[3.1.0]hexane-2,3'-imidazo[5,1-a][2,6]naphthyridine]-1',5',7'(2'H,8'H)-trione level at 10 mg/kg, po by LC-MS/MS method. It is filed as ADME, organism-based, Canis lupus familiaris. Also on record: dose 10 mg/kg, time infinity, route oral. To be noted: in vivo. An outline of the steps: as §2

The nature of data set [25]: AUC (0 to infinity) in portal vein of portal vein-cannulated beagle dog at 10 mg/kg, po by LC-MS/MS method. Format: ADME, organism-based, Canis lupus familiaris. Also on record: dose 10 mg/kg, time infinity, route oral. The method in brief: (§3)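 Portal vein-cannulated dogs received the prodrugs orally at doses normalized to 10 mg/kg of the parent molecule. Prodrug and parent concentrations were determined in plasma collected from the portal and jugular veins, and AUC was derived for each analyte at each site.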

Data set [26] is described as follows: AUC (0 to infinity) in jugular vein of portal vein-cannulated beagle dog assessed as (1R,2R,5S)-8'-(3-chloro-4-fluorobenzyl)-6'-hydroxy-2'-((S)-2-hydroxypropyl)-9',10'-dihydro-1'H-spiro[bicyclo[3.1.0]hexane-2,3'-imidazo[5,1-a][2,6]naphthyridine]-1',5',7'(2'H,8'H)-trione level at 10 mg/kg, po by LC-MS/MS method. Also on record: dose 10 mg/kg, route oral, time infinity. To be noted: in vivo. It is filed as ADME, organism-based, Canis lupus familiaris. An outline of the steps:
as §3

Data set [27] is described as follows: AUC (0 to infinity) in jugular vein of portal vein-cannulated beagle dog at 10 mg/kg, po by LC-MS/MS method. It is filed as ADME, organism-based, Canis lupus familiaris. Also on record: dose 10 mg/kg, time infinity, route oral. The method in brief: as §3
The nature of data set [28]: AUC (0 to infinity) in portal vein of portal vein-cannulated beagle dog assessed as (1R,2R,5S)-8'-(3-chloro-4-fluorobenzyl)-6'-hydroxy-2'-((S)-2-hydroxypropyl)-9',10'-dihydro-1'H-spiro[bicyclo[3.1.0]hexane-2,3'-imidazo[5,1-a][2,6]naphthyridine]-1',5',7'(2'H,8'H)-trione level at 10 mg/kg, po by LC-MS/MS method. Format: ADME, organism-based, Canis lupus familiaris. Also on record: dose 10 mg/kg, route oral, time infinity. The conditions noted are these: in vivo. The method in brief: as §3

Sequence of Cytochrome P450 3A4 (P08684 whole entry): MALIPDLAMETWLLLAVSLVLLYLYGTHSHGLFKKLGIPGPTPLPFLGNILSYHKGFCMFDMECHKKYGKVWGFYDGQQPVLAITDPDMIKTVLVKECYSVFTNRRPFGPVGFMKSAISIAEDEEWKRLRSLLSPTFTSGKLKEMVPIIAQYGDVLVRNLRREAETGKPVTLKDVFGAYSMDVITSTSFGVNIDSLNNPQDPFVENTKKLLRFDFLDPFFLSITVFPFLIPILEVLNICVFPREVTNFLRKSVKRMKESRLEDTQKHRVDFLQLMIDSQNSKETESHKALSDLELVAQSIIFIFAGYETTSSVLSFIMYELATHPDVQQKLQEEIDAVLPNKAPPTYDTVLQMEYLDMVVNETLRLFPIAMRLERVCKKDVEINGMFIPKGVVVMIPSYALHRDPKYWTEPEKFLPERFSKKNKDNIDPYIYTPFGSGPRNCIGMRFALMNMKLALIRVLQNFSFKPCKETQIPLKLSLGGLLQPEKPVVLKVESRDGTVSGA

In general, clearance refers to the rate of elimination divided by the concentration. High values mean a high capacity for elimination, low ones a low capacity for elimination. In general, solubility refers to the dissolved amount per volume that the medium holds. A high value points to a readily soluble substance. As a reminder, the bioavailability is dose-corrected exposure relative to a reference, in per cent. Read a low bioavailability as little systemic uptake. As a reminder, the half-life is the time in which the quantity being followed falls by half. For orientation: AUC means concentration integrated over time. In general, AUC(0-inf) refers to the area under the concentration-time curve extrapolated to infinity. Low values mean low exposure, high ones high exposure. As for `CN1C(=O)c2c3c(c(O)c(=O)n2[C@]12CC[C@@H]1C[C@@]12CO)C(=O)N(Cc1ccc(F)c(Cl)c1)CC3`, at Cytochrome P450 3A4, the TDI result is “Not Active”. The compound also had a clearance in data set [1] of 1.9 mL/min/kg. Further, the solubility at 4 h was 17 µg/mL (≈ 34.8 µM) in data set [2] and 30 µg/mL (≈ 61.5 µM) in data set [5]. The fraction unbound at 4 h, 2.5 µM in data set [3] is 0.014; in data set [13], 0.02. The “Ratio IC50” value in data set [4], in data set [10] and in data set [14] was 1 throughout. The same compound showed a bioavailability in [6] of 26%. Moreover, the half-life in data set [7] is 300 min. In addition, the Papp at 3 h, 1 µM in [8] came to 6.7 ×10⁻⁶ cm/s; in data set [16], 8.4 ×10⁻⁶ cm/s. Besides, the IP was 32 nM in [9] and 3 nM in data set [17]. For the same compound, in the data set on Canis familiaris [11], the AUC was 8 µM·h. The AUC(0-inf) in [12] stood at 4.9 µM·h. In addition, in data set [15], the Vd was 0.4 L/kg.
One may read the fraction remaining as the share of the starting amount still present when the sample was taken. Regarding `C[C@@H](CN1C(=O)c2c3c(c(O)c(=O)n2[C@@]12CC[C@H]1C[C@H]12)C(=O)N(Cc1ccc(F)c(Cl)c1)CC3)OC(=O)[C@@H](N)CCCCN`, the area under the curve AUC(0-inf) in [18] was found to be 6.8 µM·h. Also, the share remaining at 4 h in data set [19] and in data set [20] was 90% each time. This compound came in with a solubility at 4 h in data set [5] above 2000 µg/mL. The IP in [17] was 40 nM.
For `C[C@H](O)CN1C(=O)c2c3c(c(O)c(=O)n2[C@@]12CC[C@H]1C[C@H]12)C(=O)N(Cc1ccc(F)c(Cl)c1)CC3`, the TDI entry on Cytochrome P450 3A4 is listed as “Not Active”. Moreover, in the data set on Canis familiaris [21], the AUC was determined as 11 µM·h. In data set [1], the clearance is 3 mL/min/kg. The solubility at 4 h in data set [2] was found to be 30 µg/mL (≈ 59.8 µM); in data set [5], 58 µg/mL (≈ 116 µM). In [18], this compound displayed an AUC(0-inf) of 10.5 µM·h. In addition, the fraction unbound at 4 h, 2.5 µM is 0.012 in data set [3] and 0.025 in data set [13]. Besides, the “Ratio IC50” value in data set [4] is reported as 1.5; in [10] it was 1; in [14] it was 1.5. Besides, the bioavailability in [22] came to 42%. Besides, the values for the Papp at 3 h, 1 µM in [8] and in data set [16] were 14.8 ×10⁻⁶ cm/s and 22.9 ×10⁻⁶ cm/s, respectively. The results for the IP in data set [9] and in [17] were 67 nM and 2 nM, respectively. Besides, in data set [23], the half-life was 354 min. For the same compound, the Vd in data set [15] stood at 0.6 L/kg.
Regarding `CC(C)OC(=O)OCOc1c2c(c3n(c1=O)[C@@]1(CC[C@H]4C[C@H]41)N(C[C@H](C)O)C3=O)CCN(Cc1ccc(F)c(Cl)c1)C2=O`, the AUC with Canis familiaris [21] came to 23 µM·h; with Canis familiaris [24], 128 µM·h; in data set [26] it was 33.9 µM·h; in data set [28] it was 23.9 µM·h. Besides, the fraction remaining at 4 h in data set [19] and in data set [20] was above 98% in each case. The AUC(0-inf) in [25] worked out at 1.12 µM·h; in [27], 0.034 µM·h. In data set [5], this compound displayed a solubility at 4 h of 250 µg/mL (≈ 404 µM). Further, the Papp at 3 h, 1 µM in data set [8] was determined as 26.7 ×10⁻⁶ cm/s; in data set [16] it was 23.5 ×10⁻⁶ cm/s. The same compound had an IP in data set [17] of 178 nM.
